Test results from ChEMBL document CHEMBL5576114, “Inhibition of DXR in the MEP pathway with lipophilic N-alkoxyaryl FR900098 analogs” (RSC Med Chem, 2024).
In brackets after ≈: the same amount, converted by molar mass. Activity calls are given as the source filed them. The calls are words filed in the database; no cut-off is given here.

Legend:
[1] = molecular target: T1, 1-deoxy-D-xylulose 5-phosphate reductoisomerase, apicoplastic (Plasmodium falciparum (isolate 3D7), UniProt Q8IKG4); test: Inhibition of Plasmodium falciparum DXR expressed in Escherichia coli BL21 CodonPlus (DE3)-RIL cells using DOXP as substrate in presence of NADPH by UV-visible spectrophotometry
T1 sequence (Q8IKG4 whole entry): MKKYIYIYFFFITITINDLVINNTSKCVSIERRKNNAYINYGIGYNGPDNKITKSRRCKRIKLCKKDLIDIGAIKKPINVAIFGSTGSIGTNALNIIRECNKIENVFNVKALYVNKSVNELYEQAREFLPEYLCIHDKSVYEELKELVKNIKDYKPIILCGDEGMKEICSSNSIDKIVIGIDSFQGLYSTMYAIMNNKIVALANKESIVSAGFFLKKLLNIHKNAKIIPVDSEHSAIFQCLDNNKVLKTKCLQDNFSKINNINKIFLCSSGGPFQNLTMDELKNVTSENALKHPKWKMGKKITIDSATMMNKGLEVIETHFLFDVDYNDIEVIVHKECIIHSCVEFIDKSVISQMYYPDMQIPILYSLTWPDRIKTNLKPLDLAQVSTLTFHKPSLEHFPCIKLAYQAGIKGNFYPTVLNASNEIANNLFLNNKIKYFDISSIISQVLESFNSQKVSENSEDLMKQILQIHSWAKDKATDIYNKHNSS

[2] = test system: Plasmodium falciparum; test: Antiplasmodial activity against Plasmodium falciparum 3D7 assessed as reduction in parasite growth by measuring DNA content after 3 days by PicoGreen staining based FLUOstar omega microplate reader analysis; type: functional, organism-based; details: 3D7, 72 h
Method in brief: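 Asynchronous cultures in 2% hematocrit, RPMI-1640 complete medium with 0.5% Albumax, under 5% O2/5% CO2/90% N2 at 37 °C. Diluted to 0.5% parasitemia, inhibitors 1.2 nM to 492.4 µM added at start. Growth read after 3 days as DNA content by PicoGreen fluorescence (485/528 nm). IC50 from 4-parameter nonlinear regression; technical duplicate, biological triplicate.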

[3] = molecular target: T2, 1-deoxy-D-xylulose 5-phosphate reductoisomerase (Mycobacterium tuberculosis) (UniProt P9WNS1); test: Inhibition of Mycobacterium tuberculosis DXR expressed in Escherichia coli BL21 CodonPlus (DE3)-RIL cells assessed as remaining activity using DOXP as substrate at 100 uM in presence of NADPH by UV-visible spectrophotometry relative to control
T2 sequence (whole entry): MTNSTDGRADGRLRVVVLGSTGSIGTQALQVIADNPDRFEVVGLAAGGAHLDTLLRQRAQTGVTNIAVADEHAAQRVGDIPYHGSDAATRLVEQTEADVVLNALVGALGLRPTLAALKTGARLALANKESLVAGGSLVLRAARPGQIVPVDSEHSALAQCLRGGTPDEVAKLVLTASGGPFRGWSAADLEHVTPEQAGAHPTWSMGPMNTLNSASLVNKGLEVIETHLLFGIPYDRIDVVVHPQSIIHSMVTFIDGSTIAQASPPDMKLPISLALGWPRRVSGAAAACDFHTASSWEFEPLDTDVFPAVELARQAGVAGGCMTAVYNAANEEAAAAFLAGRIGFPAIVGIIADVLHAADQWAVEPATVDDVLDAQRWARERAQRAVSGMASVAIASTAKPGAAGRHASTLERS
Method in brief: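 Recombinant MtbDXR (pET101/D-TOPO in E. coli BL21 CodonPlus (DE3)-RIL, IMAC-purified) at 0.89 µM in 100 mM MES pH 6.5, 25 mM MgCl2, 150 µM NADPH, 47 µM DOXP, 37 °C. Inhibitor was tested at a single 100 µM. NADPH oxidation was followed at 340 nm, and percent remaining activity was reported. Technical duplicates.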

[4] = test system: Mycobacterium tuberculosis; test: Antibacterial activity against Mycobacterium tuberculosis H37Rv assessed as reduction in bacterial growth incubated for 2 weeks by macroscopic plate reader analysis; type: functional; details: 336 h
Method in brief: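 H37Rv grown in 7H9 broth with 0.08% NaCl, 0.4% glucose, 0.05% casitone and 0.05% tyloxapol, then diluted 1:500. Compounds were made as 20 mg/mL DMSO stocks and run as eleven 2-fold serial dilutions. Plates were held 2 weeks at 37 °C and MIC99 was read macroscopically. Three independent measurements.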

[5] = molecular target: T3, 1-deoxy-D-xylulose 5-phosphate reductoisomerase, apicoplastic (Plasmodium falciparum (isolate 3D7)) (UniProt Q8IKG4); test: Inhibition of Plasmodium falciparum DXR expressed in Escherichia coli BL21 CodonPlus (DE3)-RIL cells using DOXP as substrate at 100 uM in presence of NADPH by UV-visible spectrophotometry relative to control
T3 sequence (whole entry): T1 sequence (Q8IKG4 whole entry)
Method in brief: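 PfDXR single-point test at 100 µM inhibitor. Conditions: 0.86 µM IMAC-purified enzyme, 100 mM Tris pH 7.8, 25 mM MgCl2, 150 µM NADPH, 37 °C. Reaction was started with 144 µM DOXP, and NADPH oxidation was monitored at 340 nm. Percent remaining activity was reported; technical duplicates.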

[6] = molecular target: T3, 1-deoxy-D-xylulose 5-phosphate reductoisomerase, apicoplastic (Plasmodium falciparum (isolate 3D7)); test: Inhibition of Plasmodium falciparum DXR expressed in Escherichia coli BL21 CodonPlus (DE3)-RIL cells assessed as remaining activity using DOXP as substrate at 100 uM in presence of NADPH by UV-visible spectrophotometry relative to control
Method in brief: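 Recombinant His-tagged PfDXR purified by TALON affinity. Assay at 37 °C in 100 mM Tris pH 7.8, 25 mM MgCl2, 0.86 µM enzyme, 150 µM NADPH; reaction started with 144 µM DOXP. NADPH oxidation followed at 340 nm. Single inhibitor concentration 100 µM, given as percent remaining activity; technical duplicates.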

[7] = test system: Plasmodium falciparum; test: Antiplasmodial activity against Plasmodium falciparum E1-C12 harboring with had1 mutation assessed as reduction in parasite growth by measuring DNA content after 3 days by PicoGreen staining based FLUOstar omega microplate reader analysis; type: functional, organism-based; details: time 3.0 day
Method in brief: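 E1-C12 (had1) parasites, asynchronous, at 2% hematocrit in RPMI-1640/0.5% Albumax with hypoxanthine, under 5% O2/5% CO2/90% N2 at 37 °C. Started at 0.5% parasitemia and dosed at 1.2 nM–492.4 µM. After 3 days, DNA was stained with PicoGreen (ex 485/em 528). IC50 came from a 4-parameter fit; technical duplicates, biological triplicates.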

[8] = test system: Plasmodium falciparum; test: Antiplasmodial activity against Plasmodium falciparum E1-C12 harboring with had1 mutation assessed as reduction in parasite growth by measuring DNA content after 3 days in presence of IPP by PicoGreen staining based FLUOstar omega microplate reader analysis; type: functional, organism-based; details: time 3.0 day
Method in brief: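 IPP rescue in had1 E1-C12 parasites: 125 µM IPP was present for the whole assay. Cultures at 2% hematocrit in Albumax-supplemented RPMI, 5% O2/5% CO2, 37 °C, started at 0.5% parasitemia. Inhibitors were dosed at 1.2 nM–492.4 µM, and growth was read after 3 days by PicoGreen fluorescence. 4-parameter fit; duplicate wells, biological triplicates.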

[9] = Cytotoxicity against human HepG2 cells assessed as reduction in cell viability after 24 hrs by Cell Titer Glo assay; type: toxicity, cell-based
Method in brief: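 HepG2 cells in DMEM with 4 mM L-glutamine and 4.5 g/L glucose, trypsinized and plated from a 4×10^5 cells/mL suspension. Compounds were tested as two-fold dilutions from 100 to 0.1 µg/mL, with a DMSO-only control, in duplicate. After 24 h at 37 °C, 5% CO2, CellTiter-Glo luminescence was read after 20 min in the dark.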

SMILES	IC50 [1] [µM]	IC50 [2] [µM]	Activity [3] [%]	MIC [4] [µM]	inhibition [5] [%]	Activity [6] [%]	Activity [7]	Activity [8]	IC50 at 24 h [9] [µM]
CC(=O)N(O)CCC(c1ccc(Cl)c(Cl)c1)P(=O)(O)O (configuration not stated)	13.6	18.6	15.7	> 266	> 90				
CC(=O)N(CCC(c1ccc(Cl)c(Cl)c1)P(=O)(OCOC(=O)C(C)(C)C)OCOC(=O)C(C)(C)C)OCCCCc1ccccc1 (configuration not stated)		13.9		17.8 (≈ 12.5 µg/mL)					
CC(=O)N(CCC(c1ccc(Cl)c(Cl)c1)P(=O)(OCOC(=O)C(C)(C)C)OCOC(=O)C(C)(C)C)OCc1ccc(C(C)C)cc1 (configuration not stated)		13.9		17.8 (≈ 12.5 µg/mL)					
CC(=O)N(CCC(c1ccc(Cl)c(Cl)c1)P(=O)(O)O)OCc1ccc(-c2ccc(C(C)C)cc2)cc1 (configuration not stated)		38.1	63.2	45 (≈ 24.8 µg/mL)		56.1			
CC(=O)N(CCC(c1ccc(Cl)c(Cl)c1)P(=O)(OCOC(=O)C(C)(C)C)OCOC(=O)C(C)(C)C)OC(C)c1ccccc1 (configuration not stated)		5.22		3.9 (≈ 2.63 µg/mL)					
COc1ccc(C(C)ON(CCC(c2ccc(Cl)c(Cl)c2)P(=O)(OCOC(=O)C(C)(C)C)OCOC(=O)C(C)(C)C)C(C)=O)cc1 (configuration not stated)		0.37		6.5 (≈ 4.58 µg/mL)			Active	inactive	> 140
CC(=O)N(CCC(c1ccc(Cl)c(Cl)c1)P(=O)(OCOC(=O)C(C)(C)C)OCOC(=O)C(C)(C)C)OC(C)c1ccc(C(F)(F)F)cc1 (configuration not stated)		23.8		> 134					
CC(=O)N(CCC(c1ccc(Cl)c(Cl)c1)P(=O)(O)O)OCc1ccc(C(C)C)cc1 (configuration not stated)	26.5	68.7	80.9	12.3 (≈ 5.83 µg/mL)	> 90				
CC(=O)N(CCC(c1ccc(Cl)c(Cl)c1)P(=O)(O)O)OCc1ccc(-c2ccccc2)cc1 (configuration not stated)		86.4	93.9	23.1 (≈ 11.7 µg/mL)		27			
CC(=O)N(CCC(c1ccc(Cl)c(Cl)c1)P(=O)(O)O)OCc1ccccc1 (configuration not stated)		31.5	34.2	> 214		26.7			
CC(=O)N(CCC(c1ccc(Cl)c(Cl)c1)P(=O)(OCOC(=O)C(C)(C)C)OCOC(=O)C(C)(C)C)OC(C)c1ccc(F)cc1 (configuration not stated)		21.2		6.6 (≈ 4.57 µg/mL)					
CC(=O)N(CCC(c1ccc(Cl)c(Cl)c1)P(=O)(O)O)OC(C)c1ccc(C)cc1 (configuration not stated)	1.21	3.53	30.7	> 101	> 90		Active	inactive	> 200
CC(=O)N(O)CCC(c1ccc(Cl)c(Cl)c1)P(=O)(OCOC(=O)C(C)(C)C)OCOC(=O)C(C)(C)C (configuration not stated)		13		8.1 (≈ 4.62 µg/mL)					
